In brackets after ≈: the same amount, converted by molar mass.
Tests used:
Format in all cases: functional
Enterococcus faecium [1] = assay: Antibacterial activity against Enterococcus faecium assessed as resistant isolates by CLSI broth microdilution method
Enterococcus faecalis [2] = assay: Antibacterial activity against Enterococcus faecalis assessed as resistant isolates by CLSI broth microdilution method
Enterococcus faecium [3] = assay: Antibacterial activity against Enterococcus faecium assessed as susceptible isolates by CLSI broth microdilution method
Enterococcus faecalis [4] = assay: Antibacterial activity against Enterococcus faecalis assessed as susceptible isolates by CLSI broth microdilution method
Enterococcus faecalis [5] = assay: Antibacterial activity against Enterococcus faecalis by CLSI broth microdilution method
Enterococcus faecium [6] = assay: Antibacterial activity against Enterococcus faecium by CLSI broth microdilution method
[7] = tested on: Streptococcus sp. 'group B'; assay: Antibacterial activity against Beta-hemolytic Streptococcus group B assessed as resistant isolates by CLSI broth microdilution method
In short: (§1)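 Recent clinical isolates from skin/soft tissue, bloodstream and respiratory specimens. Tested by broth microdilution per CLSI M7-A7 and M100-S18, with the appropriate quality controls. The thymidine content of the test medium was assessed to rule out artifactual inhibition.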

[8] = tested on: Streptococcus sp. 'group B'; assay: Antibacterial activity against Beta-hemolytic Streptococcus group B assessed as susceptible isolates by CLSI broth microdilution method
In short: (§2)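 Clinical isolates from skin/soft tissue, bloodstream and respiratory specimens were tested by broth microdilution per CLSI M7-A7 and M100-S18, with quality controls. Values are the number of isolates inhibited at each concentration, or MIC / percent susceptible. Highest concentration tested was 8 µg/ml for iclaprim and trimethoprim-sulfamethoxazole, and 64 µg/ml for trimethoprim.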

[9] = tested on: Streptococcus sp. 'group A'; assay: Antibacterial activity against Beta-hemolytic Streptococcus group A assessed as resistant isolates by CLSI broth microdilution method; in short: as §1
[10] = tested on: Streptococcus sp. 'group A'; assay: Antibacterial activity against Beta-hemolytic Streptococcus group A assessed as susceptible isolates by CLSI broth microdilution method; in short: as §2
Staphylococcus aureus [11] = assay: Antibacterial activity against Methicillin-sensitive Staphylococcus aureus assessed as susceptible isolates by CLSI broth microdilution method
Staphylococcus aureus [12] = assay: Antibacterial activity against Methicillin-resistant Staphylococcus aureus assessed as resistant isolates by CLSI broth microdilution method
Staphylococcus aureus [13] = assay: Antibacterial activity against Methicillin-resistant Staphylococcus aureus assessed as susceptible isolates by CLSI broth microdilution method
Staphylococcus aureus [14] = assay: Antibacterial activity against Methicillin-sensitive Staphylococcus aureus assessed as resistant isolates by CLSI broth microdilution method
Staphylococcus aureus [15] = assay: Antibacterial activity against Methicillin-sensitive Staphylococcus aureus by CLSI broth microdilution method
Staphylococcus aureus [16] = assay: Antibacterial activity against Methicillin-resistant Staphylococcus aureus by CLSI broth microdilution method
[17] = tested on: Streptococcus sp. 'group A'; assay: Antibacterial activity against Beta-hemolytic Streptococcus group A by CLSI broth microdilution method; in short: as §2
[18] = tested on: Streptococcus sp. 'group B'; assay: Antibacterial activity against Beta-hemolytic Streptococcus group B by CLSI broth microdilution method; in short: as §2

Row | Compound | Activity (Enterococcus faecium [1]) [%] | Activity (Enterococcus faecalis [2]) [%] | Activity (Enterococcus faecium [3]) [%] | Activity (Enterococcus faecalis [4]) [%] | MIC50 (Enterococcus faecalis [5]) [µg/mL] | MIC90 (Enterococcus faecalis [5]) [µg/mL] | MIC50 (Enterococcus faecium [6]) [µg/mL] | MIC90 (Enterococcus faecium [6]) [µg/mL] | Activity [8] [%] | Activity [10] [%] | Activity (Staphylococcus aureus [11]) [%] | Activity (Staphylococcus aureus [12]) [%] | Activity (Staphylococcus aureus [13]) [%] | Activity (Staphylococcus aureus [14]) [%] | MIC50 (Staphylococcus aureus [15]) [µg/mL] | MIC90 (Staphylococcus aureus [15]) [µg/mL] | MIC50 [17] [µg/mL] | MIC90 [17] [µg/mL] | MIC50 [18] [µg/mL] | MIC90 [18] [µg/mL] | further results
1 | CC1(C)S[C@@H]2[C@H](NC(=O)[C@H](N)c3ccccc3)C(=O)N2[C@H]1C(=O)O [AMPICILLIN] | 88.1 | 0 | 11.9 | 100 | ≤ 4 | ≤ 4 | > 16 | > 16 |  |  |  |  |  |  |  |  |  |  |  |  | MIC (Enterococcus faecalis [5]): ≤ 4 µg/mL
2 | CCC[C@@H]1C[C@@H](C(=O)N[C@@H]([C@H]2O[C@H](SC)[C@H](O)[C@@H](O)[C@H]2O)[C@H](C)Cl)N(C)C1 [CLINDAMYCIN] |  |  |  |  | > 4 | > 4 | > 4 | > 4 | 88.7 | 96.4 | 96.4 | 47 | 52.7 | 3.4 | ≤ 0.12 | ≤ 0.12 | ≤ 0.12 | ≤ 0.12 | ≤ 0.12 | > 4 | Activity [7]: 10.3%; Activity [9]: 3.3%; MIC90 (Staphylococcus aureus [16]): > 4 µg/mL; MIC [17]: ≤ 0.12 µg/mL; MIC [18]: ≤ 0.12 µg/mL
3 | CC[C@H]1OC(=O)[C@H](C)[C@@H](O[C@H]2C[C@@](C)(OC)[C@@H](O)[C@H](C)O2)[C@H](C)[C@@H](O[C@@H]2O[C@H](C)C[C@H](N(C)C)[C@H]2O)[C@](C)(O)C[C@@H](C)C(=O)[C@H](C)[C@@H](O)[C@]1(C)O [ERYTHROMYCIN] | 84.5 | 52.9 | 3 | 13.5 | > 4 | > 4 | > 4 | > 4 | 73 |  | 77.9 | 84.3 | 14.6 | 21.1 | 0.25 (≈ 0.341 µM) | > 4 | ≤ 0.12 | > 4 | ≤ 0.12 | > 4 | Activity [7]: 26%; Activity [9]: 16.1%; MIC50 (Staphylococcus aureus [16]): > 4 µg/mL; MIC [17]: ≤ 0.12 µg/mL
4 | C[C@H]1COc2c(N3CCN(C)CC3)c(F)cc3c(=O)c(C(=O)O)cn1c23.C[C@H]1COc2c(N3CCN(C)CC3)c(F)cc3c(=O)c(C(=O)O)cn1c23.O [LEVOFLOXACIN] | 82.2 | 34.2 | 14.2 | 65.2 | 1 | > 4 | > 4 | > 4 | 99.5 |  | 94.2 | 82.4 | 16.8 | 5.6 | 0.25 | 0.5 | 0.5 | 1 | 0.5 | 1 | Activity [7]: 0.5%; Activity [9]: 0%; MIC50 (Staphylococcus aureus [16]): > 4 µg/mL; MIC90 (Staphylococcus aureus [16]): > 4 µg/mL
5 | CC(=O)NC[C@H]1CN(c2ccc(N3CCOCC3)c(F)c2)C(=O)O1 [LINEZOLID] | 0.7 | 0 | 99.3 | 100 | 1 (≈ 2.96 µM) | 2 (≈ 5.93 µM) | 1 (≈ 2.96 µM) | 2 (≈ 5.93 µM) | 100 | 100 | 100 |  |  |  | 2 (≈ 5.93 µM) | 2 (≈ 5.93 µM) | 1 (≈ 2.96 µM) | 1 (≈ 2.96 µM) | 1 (≈ 2.96 µM) | 1 (≈ 2.96 µM) | MIC50 (Staphylococcus aureus [16]): 2 µg/mL (≈ 5.93 µM); MIC90 (Staphylococcus aureus [16]): 2 µg/mL (≈ 5.93 µM)
6 | CC1(C)S[C@@H]2[C@H](NC(=O)Cc3ccccc3)C(=O)N2[C@H]1C(=O)O [PENICILLIN G] |  |  |  |  |  |  |  |  | 100 | 100 |  |  |  |  |  |  | ≤ 0.06 | ≤ 0.06 | ≤ 0.06 | ≤ 0.06 | MIC [17]: ≤ 0.06 µg/mL; MIC [18]: ≤ 0.06 µg/mL
7 | CN(C)[C@@H]1C(O)=C(C(N)=O)C(=O)[C@@]2(O)C(O)=C3C(=O)c4c(O)cccc4[C@@](C)(O)[C@H]3C[C@@H]12 [TETRACYCLINE] | 32 | 71.3 | 67.3 | 28.4 | > 16 | > 16 | ≤ 0.5 | > 16 | 21.6 | 90.2 | 95.8 | 12.8 | 86.5 | 4 | ≤ 0.5 | ≤ 0.5 | ≤ 0.5 | ≤ 0.5 | > 16 | > 16 | Activity [7]: 77.9%; Activity [9]: 9.6%; MIC90 (Staphylococcus aureus [16]): > 16 µg/mL; MIC [17]: ≤ 0.5 µg/mL; MIC (Enterococcus faecium [6]): ≤ 0.5 µg/mL
8 | CN[C@H](CC(C)C)C(=O)N[C@H]1C(=O)N[C@@H](CC(N)=O)C(=O)N[C@H]2C(=O)N[C@H]3C(=O)N[C@H](C(=O)N[C@H](C(=O)O)c4cc(O)cc(O)c4-c4cc3ccc4O)[C@H](O)c3ccc(c(Cl)c3)Oc3cc2cc(c3O[C@@H]2O[C@H](CO)[C@@H](O)[C@H](O)[C@H]2O[C@H]2C[C@](C)(N)[C@H](O)[C@H](C)O2)Oc2ccc(cc2Cl)[C@H]1O [VANCOMYCIN] | 43.2 | 1.9 | 55.8 | 97.7 | 1 (≈ 0.69 µM) | 2 (≈ 1.38 µM) | 1 (≈ 0.69 µM) | > 16 | 100 | 100 | 100 | 0 | 100 | 0 | 1 (≈ 0.69 µM) | 1 (≈ 0.69 µM) | ≤ 0.5 | ≤ 0.5 | ≤ 0.5 | ≤ 0.5 | MIC50 (Staphylococcus aureus [16]): 1 µg/mL (≈ 0.69 µM); MIC90 (Staphylococcus aureus [16]): 1 µg/mL (≈ 0.69 µM); MIC [17]: ≤ 0.5 µg/mL; MIC [18]: ≤ 0.5 µg/mL

— ChEMBL document CHEMBL1649441, “Potency and bactericidal activity of iclaprim against recent clinical gram-positive isolates” (2009)
